# From PubChem BioAssay
# dFosB act = mouse delta FosB homodimer activation | P13346 | purified delta FosB, TAMRA-CDK5 oligo fluorescence polarization; percent of positive-control signal above neutral wells | activation, % at 25 µM | 0.99% of 340,000 active;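 active = mean activation above about 17%, with every replicate also reaching it, limit read from the data, passing the limit was not always enough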
# Xi reactivation = X-chromosome reactivation activator. XiGFP mouse fibroblasts, % GFP-positive cells imaging, 3 d; cells co-treated with 5-aza-dC sensitizer; scaled so ellipticine positive control = 100%. activation, % at 7.58 µM. 0.055% of 360,000 active;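 active = mean normalized replicate activation at least 10% and every replicate at or above 10%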
#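 Assay system: SV40-immortalized XiGFP fibroblast cells, line 68-5-11; buffer or medium: DMEM plus 5-aza-dC sensitizer; compound: one concentration, pinned; timing: compounds 3 days, fix/stain 15 min at room temperature; benchmarks: positive control ellipticine, 6 µM final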
# Ecoli rRNA inh = inhibitors of bacterial rRNA selective over humanized ribosomes; GFP signal change (wild-type ribosome), % (concentration not given with the values); 1.6% of 350,000 active; E. coli WT GFP vs humanized-ribosome RFP mutants, fluorescence, 24 h; active compounds read low; DMSO median 0, no signal -100; AID 720706;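 active = significant combined selectivity score with lowered wild-type GFP, culture density cut under 30%, mutant RFP and density less affected; inactive = any of these conditions unmet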
# SR-BI DiI inh = blocks mouse SR-BI lipid uptake from DiI-HDL; Q61009; ldlA[mSR-BI] CHO cells, DiI-HDL uptake fluorescence, 3 h; inhibition, % at 12.5 µM; 0.96% of 320,000 active; AID 488896;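 active = mean replicate inhibition of at least 70% and a set share of replicates each scoring 70 or more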
# Target sequence (Q61009 whole entry, looked up): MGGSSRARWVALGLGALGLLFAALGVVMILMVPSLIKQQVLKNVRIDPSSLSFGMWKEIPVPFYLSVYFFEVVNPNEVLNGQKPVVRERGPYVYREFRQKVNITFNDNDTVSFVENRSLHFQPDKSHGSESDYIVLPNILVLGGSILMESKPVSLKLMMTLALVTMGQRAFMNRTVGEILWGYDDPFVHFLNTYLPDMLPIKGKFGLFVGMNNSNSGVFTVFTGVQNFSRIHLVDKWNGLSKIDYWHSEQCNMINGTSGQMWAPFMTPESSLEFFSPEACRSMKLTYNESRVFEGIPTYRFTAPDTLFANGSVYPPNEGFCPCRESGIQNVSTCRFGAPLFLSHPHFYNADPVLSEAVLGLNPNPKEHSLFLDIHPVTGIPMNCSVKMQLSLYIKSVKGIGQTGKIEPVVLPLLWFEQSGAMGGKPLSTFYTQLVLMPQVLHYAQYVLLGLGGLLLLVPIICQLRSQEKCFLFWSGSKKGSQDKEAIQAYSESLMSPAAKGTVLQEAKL
# PvdQ inh = blocks Pseudomonas aeruginosa PvdQ acylase activity; purified PvdQ acylase, fluorescence plate reader; AID 488965; inhibition, % at 10 µM; 0.063% of 340,000 active; in the data active = inhibition above about 30%, passing the limit was not always enough
# SR-BI uptake up = enhances SR-BI lipid uptake from DiI-HDL | CHO ldlA[mSR-BI] cells, DiI-HDL uptake fluorescence, 3 h; 100 = double the neutral-control signal | activation, % at 12.5 µM | 0.096% of 320,000 active;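 active = mean replicate activation of at least 60% and every replicate at or above 60%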
#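 System: LDL receptor-deficient CHO ldlA cells overexpressing murine SR-BI | Timing: 3 h uptake period with compound, 37 °C | Medium: HEPES-buffered (25 mM, pH 7.4) F12 plus 0.5% BSA | Dosing: Single-point compound dose | Signal: Bottom-read fluorescence, 550/595 nm | Read-out: Retained DiI signal reflecting DiI-HDL uptake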
# Hits are given with their value; 0 = inactive; - = not tested or not shown. Only some compounds are listed: those with a hit (about 2.6% of all), similar ones and a draw of the others.
SMILES,dFosB act,Xi reactivation,Ecoli rRNA inh,SR-BI DiI inh,PvdQ inh,SR-BI uptake up
C/C(=N\NC(=O)c1ccc(Cl)cc1)c1cccs1,0,0,0,0,0,0
O=S(=O)(Cc1ccc(Cl)cc1)NCc1cccnc1,-,0,0,-,-,-
O=C(NNC(=O)c1cccnc1SCc1cccc([N+](=O)[O-])c1)c1cccnc1,0,0,-,0,0,0
CCOC(=O)N1CCN(S(=O)(=O)c2ccc(C(=O)N(CCN(C)C)c3nc4ccc(Cl)cc4s3)cc2)CC1,0,0,0,0,0,0
O=C(CCN1C(=O)/C(=C/c2ccc(F)cc2)SC1=S)NC1CCS(=O)(=O)C1 (stereo unspecified),0,0,0,0,0,0
CCCNC(=O)/C(=C/c1cn(S(=O)(=O)N(C)C)c2ccccc12)NC(=O)c1ccc(OC)cc1,0,0,-25.6,0,0,0
CCN1C(=O)/C(=C2/Sc3ccc(OC)cc3N2C)SC1=Nc1cccc(O)c1,0,-,0,94.1,0,0
CCN(CC)/C(Sc1ccccc1)=C(\C(Cl)=C(Cl)Cl)[N+](=O)[O-],0,0,0,0,0,0
C[C@]12CCC(O)CC1=CCC1C2CC[C@]2(C)/C(=N\NC(N)=S)CCC12 (stereo partly specified),0,0,0,90.4,0,0
CC(NC(=O)c1ccc(NC(=O)c2ccco2)cc1)c1ccccc1 (stereo unspecified),0,0,0,0,0,0
CCc1cccc(C)c1NC(=O)COC(=O)c1cc([N+](=O)[O-])ccc1N1CCOCC1,0,0,0,72.2,0,0
O=C(c1cc(COc2ccc(F)cc2Cl)on1)N1CCCC(c2ccccc2)C1 (stereo unspecified),0,0,0,0,0,0
CC(=O)NC(=S)NNC(=O)CCc1ccccc1,0,0,-24.4,0,0,0
O=C(N/N=C/C1=Cc2ccccc2OC1)c1ccncc1,0,0,0,0,0,0
COc1ccc(/C=C/C(=O)OCC(=O)c2ccc(S(=O)(=O)N3CCCCC3)cc2)cc1OC,84,0,0,0,0,0
COc1ccccc1N1CCN(C(=O)c2ccc(Br)o2)CC1,0,0,0,0,0,0
Cc1ccc(N2N=C(c3ccc(F)cc3)CC2c2ccco2)cc1 (stereo unspecified),0,0,0,79.1,0,0
Cc1ccccc1N1CCN(Cc2ccc(Br)o2)CC1,0,0,-27.1,0,0,0
Brc1ccccc1OCCCOc1cccc2cccnc12,0,0,0,0,0,0
O=C(O)CCS(=O)(=O)Cc1cccc(Cl)c1,0,-,0,0,0,0
COC(=O)c1cc(OC)c(OC)cc1NC(=O)c1cccc(OC)c1OC,0,0,0,72,0,0
COc1cccc(C(=O)Nc2cccc3cccnc23)c1OC,0,-,-,0,0,0
Cc1cc(NC(=O)c2ccccc2F)n(-c2nc3ccccc3[nH]2)n1,0,-,-,76.5,0,0
O=C1CCCc2c1nc(-c1ccccc1F)n2O,0,0,0,0,0,0
C=C(C)n1c(=O)n(Cc2ccccc2C)c2ccccc21,0,0,-31,0,0,0
SMILES,dFosB act,Xi reactivation,Ecoli rRNA inh,SR-BI DiI inh,PvdQ inh,SR-BI uptake up
CCOC(=O)c1cc(-c2cccc([N+](=O)[O-])c2)on1,0,0,0,0,61.9,0
Cc1ccc(CN2CCN(/N=C\c3cccc([N+](=O)[O-])c3)CC2)cc1,0,0,-25.2,0,0,0
CCn1c2ccccc2c2cc(NC(=O)c3cc(OC)cc(OC)c3)ccc21,0,0,0,77,0,0
Cc1cccc(Oc2coc3cc(OC(=O)c4cncc(Br)c4)ccc3c2=O)c1,0,0,-18,0,0,0
CN(C)CCNC=C(C(=O)Nc1ccc(Cl)cc1Cl)C(=O)Nc1ccc(Cl)cc1Cl,0,-,-,0,0,82
O=C(COc1ccccc1Cl)Nc1cccc(S(=O)(=O)N2CCCC2)c1,0,0,-34.4,0,0,-
CCOC(=O)C1CCCN(C(=O)c2ccc(OC(C)=O)cc2)C1 (stereo unspecified),0,-,-,0,0,0
COc1ccccc1CNc1ccc(Br)cn1,0,0,-29,0,0,0
CCCOc1ccc(-c2c(C(=O)N/N=C/c3cccs3)nnn2-c2nonc2N)cc1,0,-,-,73.3,0,0
COc1ccc(CN(C)C(=O)[C@@H](Cc2ccccc2)NC(=O)[C@H]2O[C@@H](n3ccc(N)nc3=O)[C@H](O)[C@@H]2O)cc1OC,-,0,0,-,-,-
CC(=O)Nc1cc(-c2ccc(N)nc2)cn2c(-c3cccc(C(F)(F)F)c3)cnc12,-,0,0,-,-,-
CSc1ccccc1NC(=O)CN(C)CC(=O)c1c(C)[nH]c2ccccc12,0,0,-20.9,0,0,0
N=C1C(c2nc3ccccc3s2)=C(O)CN1NC(=O)c1ccccc1[N+](=O)[O-],0,0,0,0,0,0
N#Cc1c(NC(=O)/C=C/c2ccco2)sc2c1CCCC2,0,0,0,80.1,0,0
COc1ccc(-n2c(=S)[nH]c3cc(C(=O)NCc4ccco4)ccc3c2=O)cc1OC,0,0,0,0,0,0
CC1(C)CC(=O)C2=C(C1)NC(SCC(=O)Nc1ccccc1)=C(C#N)C2c1ccco1 (stereo unspecified),0,-,-,0,0,0
COC(=O)c1ccccc1Oc1nc(Cl)cc(OC)n1,0,0,-,0,0,0
O=c1c2ccccc2c(C=NCCCN2CCOCC2)c(O)n1Cc1ccccc1,0,-,-,0,0,0
COC(=O)C[C@@H]1C[C@@H]2c3cc(NC(=O)Nc4ccccc4F)ccc3O[C@@H]2[C@H](CO)O1,-,0,0,-,-,-
COc1ccccc1C(=O)Nc1cc2ccccc2oc1=O,0,-,-,0,0,0
CCc1cccc(C)c1NC(=O)CSc1nnc(CCCOc2ccc(Cl)cc2Cl)n1C,0,0,-,75.4,0,0
CCOC(=O)C1CCCN(Cc2ccc(-c3ccccc3)cc2)C1 (stereo unspecified),0,0,-25,0,0,0
O=C(N/N=C/c1sc(N2CCOCC2)nc1-c1ccccc1)c1cccc(S(=O)(=O)N2CCCC2)c1,0,0,-,97.4,0,0
Nc1[nH]c2cc([N+](=O)[O-])ccc2c1-c1ccccn1,0,100,0,0,0,0
Cc1cc(NC(=O)c2c(F)cccc2F)n(-c2nc3ccccc3[nH]2)n1,0,-,-,0,0,0
Cc1cc(Cl)ccc1NNC(=O)CCc1ccccc1,0,0,-28.7,0,0,0
O=C(Nc1ccc(N2CCCC2)c(Cl)c1)c1ccc(Br)o1,42.6,-,0,0,0,0
CCN(C(=O)c1cnc(NC(C)C)cc1C(F)(F)F)c1ccc(Cl)cc1Cl,0,0,-22.8,0,0,0
COC(=O)CCCC1=CC2=CC(=O)C(C)(OC(=O)c3cccs3)C(=O)C2=CN1CCCCO (stereo unspecified),0,0,0,0,0,0
